Test results published in PubChem BioAssay.
Calls of active or inactive are those of the source.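 Rule for the calls, unless noted: active = viability at or below 10% of carrier control in both of two separate runs; inconclusive = viability at or below 10% in only one of the two runs; inactive = the rest.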

Columns and labels:
[1] = Her2 expression decrease, cell viability multiplex – SKBR3 breast tumor cells, AlphaScreen, ATP viability, primary screen (AID 461;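 active = Her2 level under about 52% in both replicate screens, with viability over 70% of control, limit read from the data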;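 for Her2 level: lower value means less Her2 protein in the cells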;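 for viability: percent of carrier control wells set as 100% viability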); details: SKBR3 Her2 protein level, 18-24 h, measured here: SKBR3 viability, ATP luminescence, at 10 µM
[2] = target: Receptor tyrosine-protein kinase erbB-2 (Homo sapiens) (UniProt P04626); experiment: as above; details: 18-24 h, at 10 µM, stronger effect = lower value
Sequence of Receptor tyrosine-protein kinase erbB-2 (Homo sapiens) (P04626 whole entry, looked up): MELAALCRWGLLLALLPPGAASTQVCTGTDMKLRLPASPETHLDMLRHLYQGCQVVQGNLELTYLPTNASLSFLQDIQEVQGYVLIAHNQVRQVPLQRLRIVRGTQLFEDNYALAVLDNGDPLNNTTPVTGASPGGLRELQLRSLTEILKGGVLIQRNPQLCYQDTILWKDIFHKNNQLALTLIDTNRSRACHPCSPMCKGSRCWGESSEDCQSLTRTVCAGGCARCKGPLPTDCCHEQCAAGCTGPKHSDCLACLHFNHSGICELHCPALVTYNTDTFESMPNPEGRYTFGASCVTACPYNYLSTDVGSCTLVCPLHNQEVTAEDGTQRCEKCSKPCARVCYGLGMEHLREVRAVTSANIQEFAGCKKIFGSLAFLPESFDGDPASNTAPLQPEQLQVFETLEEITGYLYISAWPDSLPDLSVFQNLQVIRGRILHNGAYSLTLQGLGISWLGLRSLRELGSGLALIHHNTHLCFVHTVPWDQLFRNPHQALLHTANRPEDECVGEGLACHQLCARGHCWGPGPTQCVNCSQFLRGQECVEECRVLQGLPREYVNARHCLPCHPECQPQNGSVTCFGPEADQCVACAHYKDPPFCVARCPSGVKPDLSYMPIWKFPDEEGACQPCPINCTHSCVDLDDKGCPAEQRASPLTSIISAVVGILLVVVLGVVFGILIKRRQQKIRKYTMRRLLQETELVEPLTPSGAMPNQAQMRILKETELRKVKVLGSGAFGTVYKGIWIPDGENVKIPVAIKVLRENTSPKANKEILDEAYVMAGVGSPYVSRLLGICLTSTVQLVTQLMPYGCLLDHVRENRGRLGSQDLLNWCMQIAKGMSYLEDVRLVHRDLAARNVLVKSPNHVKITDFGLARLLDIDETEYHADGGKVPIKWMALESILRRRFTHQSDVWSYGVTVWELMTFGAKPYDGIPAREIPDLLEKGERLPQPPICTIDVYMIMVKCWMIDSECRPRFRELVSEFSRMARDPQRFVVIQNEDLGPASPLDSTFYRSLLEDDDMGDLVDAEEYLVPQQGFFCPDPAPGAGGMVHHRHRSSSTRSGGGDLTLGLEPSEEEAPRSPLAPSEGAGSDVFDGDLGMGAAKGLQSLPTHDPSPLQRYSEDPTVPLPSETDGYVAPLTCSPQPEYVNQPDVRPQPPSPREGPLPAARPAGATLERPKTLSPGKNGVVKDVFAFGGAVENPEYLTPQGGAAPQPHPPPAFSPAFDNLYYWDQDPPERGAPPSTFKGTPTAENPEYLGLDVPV

[3] = reduced viability of SK-BR-3 breast cancer cells – cell-based, 24 h, human, pilot screen (AID 572); details: SK-BR-3 viability, CellTiter-Glo luminescence, at 10 µM, stronger effect = lower value;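 note: compound exposure lasted between 18 and 24 h rather than exactly 24 h; 100% = carrier-treated control wells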
[4] = HUVEC growth inhibition – cell-based, human, primary screen (AID 575;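 active = viability at or below 30% in both replicate assays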;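 note: 100% = median of untreated cell wells with 0.1% DMSO on each plate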); details: HUVEC proliferation, CellTiter-Glo luminescence, 72 h; at 10 µM; stronger effect = lower value
In short: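 material = primary HUVEC, no more than 12 passages | input = 1250 cells per well | controls = vehicle and MePR control wells | measured by = CTG luminescence | times = 72 h compound incubation | format = collagen-coated 384-well format | read-out = % viability vs DMSO wells | doses = single 10 µM dose, 0.1% DMSO, from 5x medium stock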

[5] = H69AR cell proliferation blockers – human, duplicate replicates, primary screen (AID 580;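 active = viability at or under a set limit in both replicates, limit being median viability minus 3 SD, cut at about 48% in these data, passing the limit was not always enough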;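 note: 100% = mean luminescence of untreated wells and 0% = no signal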); details: H69AR lung tumor cells viability, ATP luminescence, 72 h; at 10 µM; stronger effect = lower value
[6] = MRP1 drug-resistance reversers in H69AR cells – cell-based, doxorubicin co-treatment, pilot screen (AID 601;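 active = viability loss from added drug above about 55%, and viability with drug at most 40%, in both replicates, limit read from the data, passing the limit was not always enough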); details: CellTiter-Glo, 72 h, at 10 µM; for differential viability (reversal): stronger effect = higher value
[7] = yeast transport mutant growth inhibition pilot in 384-well plates, post-Golgi transport modulator project (AID 636; in the data active = inhibition above about 31%); details: absorbance 615 nm, about 18 h, stronger effect = higher value
[8] = growth suppression of yeast trafficking mutant, preliminary HTS, modulators of trafficking downstream of Golgi apparatus project, 1536-format plate, OD 615 nm (AID 637; in the data active = inhibition above about 30%); details: yeast transport mutant growth, absorbance 615 nm, 18 h; stronger effect = higher value
[9] = H69AR cells + 2 uM doxorubicin, measured here: viability with 2 uM doxorubicin, stronger effect = lower value
[10] = H69AR cells, compound alone cytotoxicity

Cc1ccc(-n2ncc3c(=O)n(CC(=O)NC4CCCCC4)cnc32)cc1C
viability [1]: 105%
Her2 level [2]: 108% (inactive)
viability [3]: 105% (inactive)
viability [4]: 92.7% (inactive)
viability [5]: 87.4% (inactive)
differential viability (reversal) ([6]; H69AR cells + 2 uM doxorubicin): 1.56% (inactive)
viability [6, 9]: 85.8%
viability [6, 10]: 87.4%
inhibition [7]: -3.68% (inactive)
inhibition [8]: -1.13% (inactive)

COc1ccc(C(=O)OC(COc2ccccc2)Cn2ccnc2)cc1 (stereo not given)
viability [1]: 83%
Her2 level [2]: 97% (inactive)
viability [3]: 83% (inactive)
viability [4]: 79.6% (inactive)
viability [5]: 94.7% (inactive)
differential viability (reversal) ([6]; H69AR cells + 2 uM doxorubicin): 9.57% (inactive)
viability [6, 9]: 85.1%
viability [6, 10]: 94.7%
inhibition [7]: 100% (active)
inhibition [8]: 95.5% (active)

COc1cc2c(cc1NC(=O)COC(=O)Cn1cnc3ccccc31)oc1ccccc12
viability [1]: 92%
Her2 level [2]: 89% (inactive)
viability [3]: 92% (inactive)
viability [4]: 64.4% (inactive)
viability [5]: 80.8% (inactive)
differential viability (reversal) ([6]; H69AR cells + 2 uM doxorubicin): -16.1% (inactive)
viability [6, 9]: 96.9%
viability [6, 10]: 80.8%
inhibition [7]: -1.87% (inactive)
inhibition [8]: -3.23% (inactive)

CC1CCCC(NC(=O)CSc2ncccc2C(=O)O)C1C (stereo not given)
viability [1]: 95%
Her2 level [2]: 79% (inactive)
viability [3]: 95% (inactive)
viability [4]: 86.4% (inactive)
viability [5]: 87.8% (inactive)
differential viability (reversal) ([6]; H69AR cells + 2 uM doxorubicin): 3.03% (inactive)
viability [6, 9]: 84.7%
viability [6, 10]: 87.8%
inhibition [7]: -4.61% (inactive)
inhibition [8]: -4.36% (inactive)

COc1ccccc1NC(=O)C1CC(=O)N(c2ccc(F)cc2)C1 (stereo not given)
viability [1]: 99%
Her2 level [2]: 144% (inactive)
viability [3]: 99% (inactive)
viability [4]: 109% (inactive)
viability [5]: 97.3% (inactive)
differential viability (reversal) ([6]; H69AR cells + 2 uM doxorubicin): 8.91% (inactive)
viability [6, 9]: 88.4%
viability [6, 10]: 97.3%
inhibition [7]: 0.53% (inactive)
inhibition [8]: 19.2% (inactive)

COC(=O)c1sc(S(=O)(=O)NCc2cccs2)c(C(=O)OC)c1C
viability [1]: 84%
Her2 level [2]: 93% (inactive)
viability [3]: 84% (inactive)
viability [4]: 85.8% (inactive)
viability [5]: 92.3% (inactive)
differential viability (reversal) ([6]; H69AR cells + 2 uM doxorubicin): 7.38% (inactive)
viability [6, 9]: 84.9%
viability [6, 10]: 92.3%
inhibition [7]: -8.24% (inactive)
inhibition [8]: 4.26% (inactive)

O=C(O)CCNc1ccc2c(c1)OCCO2
viability [1]: 97.5%
Her2 level [2]: 86.5% (inactive)
viability [3]: 97.5% (inactive)
viability [4]: 109% (inactive)
viability [5]: 86.9% (inactive)
differential viability (reversal) ([6]; H69AR cells + 2 uM doxorubicin): 7.24% (inactive)
viability [6, 9]: 79.6%
viability [6, 10]: 86.9%
inhibition [7]: -5.14% (inactive)
inhibition [8]: -2.67% (inactive)

Cc1ccc(-c2cc(C(=O)NCc3ccc4c(c3)OCO4)no2)cc1
viability [1]: 96%
Her2 level [2]: 77% (inactive)
viability [3]: 96% (inactive)
viability [4]: 84.9% (inactive)
viability [5]: 90.8% (inactive)
differential viability (reversal) ([6]; H69AR cells + 2 uM doxorubicin): 5.94% (inactive)
viability [6, 9]: 84.9%
viability [6, 10]: 90.8%
inhibition [7]: -7.43% (inactive)
inhibition [8]: -0.33% (inactive)

COC(=O)c1cc(S(=O)(=O)N2CCC(C)CC2)ccc1F
viability [1]: 71%
Her2 level [2]: 104% (inactive)
viability [3]: 71% (inactive)
viability [4]: 88.6% (inactive)
viability [5]: 88.2% (inactive)
differential viability (reversal) ([6]; H69AR cells + 2 uM doxorubicin): -1.02% (inactive)
viability [6, 9]: 89.2%
viability [6, 10]: 88.2%
inhibition [7]: -3.51% (inactive)
inhibition [8]: 2.79% (inactive)

CC(C)C(NC(=O)c1ccco1)C(=O)NCC(c1ccco1)N1CCCCC1 (stereo not given)
viability [1]: 96.5%
Her2 level [2]: 94.5% (inactive)
viability [3]: 96.5% (inactive)
viability [4]: 94.8% (inactive)
viability [5]: 93.9% (inactive)
differential viability (reversal) ([6]; H69AR cells + 2 uM doxorubicin): 18.1% (inactive)
viability [6, 9]: 75.8%
viability [6, 10]: 93.9%
inhibition [7]: -2.97% (inactive)
inhibition [8]: -0.32% (inactive)

COc1ccccc1N1CCN(C(=O)c2c(-c3c(Cl)cccc3Cl)noc2C)CC1
viability [1]: 104%
Her2 level [2]: 82.5% (inactive)
viability [3]: 104% (inactive)
viability [4]: 79% (inactive)
viability [5]: 105% (inactive)
differential viability (reversal) ([6]; H69AR cells + 2 uM doxorubicin): 15% (inactive)
viability [6, 9]: 90.3%
viability [6, 10]: 105%
inhibition [7]: -5.95% (inactive)
inhibition [8]: 2.46% (inactive)

CC(=O)c1cc(F)c(N2CCN(C(=O)Cc3ccccc3)CC2)cc1C
viability [1]: 96.5%
Her2 level [2]: 97% (inactive)
viability [3]: 96.5% (inactive)
viability [4]: 107% (inactive)
viability [5]: 93.5% (inactive)
differential viability (reversal) ([6]; H69AR cells + 2 uM doxorubicin): -7.49% (inactive)
viability [6, 9]: 101%
viability [6, 10]: 93.5%
inhibition [7]: 0% (inactive)
inhibition [8]: -4.35% (inactive)

Cc1sc2ncnc(OCC(=O)N3CCN(S(=O)(=O)c4ccccc4)CC3)c2c1C
viability [1]: 69.5%
Her2 level [2]: 84.5% (inactive)
viability [3]: 69.5% (inactive)
viability [4]: 100% (inactive)
viability [5]: 92.7% (inactive)
differential viability (reversal) ([6]; H69AR cells + 2 uM doxorubicin): 12% (inactive)
viability [6, 9]: 80.7%
viability [6, 10]: 92.7%
inhibition [7]: -1.32% (inactive)
inhibition [8]: 0.95% (inactive)

CCc1cc(C(=O)OC)c(NC(=O)CCC(=O)O)s1
viability [1]: 96.5%
Her2 level [2]: 96% (inactive)
viability [3]: 96.5% (inactive)
viability [4]: 87.6% (inactive)
viability [5]: 107% (inactive)
differential viability (reversal) ([6]; H69AR cells + 2 uM doxorubicin): 17.8% (inactive)
viability [6, 9]: 89.1%
viability [6, 10]: 107%
inhibition [7]: -2.53% (inactive)
inhibition [8]: 0% (inactive)
